In ChEMBL document CHEMBL1800057, “Discovery of dual inducible/neuronal nitric oxide synthase (iNOS/nNOS) inhibitor development candidate 4-((2-cyclobutyl-1H-imidazo[4,5-b]pyrazin-1-yl)methyl)-7,8-difluoroquinolin-2(1H)-one (KD7332) part 2: identification of a novel, potent, and selective series of benzimidazole-quinolinone …” (J Med Chem, 2010):

Experiments:
[1] = Plasma clearance in mouse at 3 mg/kg, iv and 10 mg/kg, po; format: ADME, organism-based
[2] = Volume of distribution at steady state in mouse at 3 mg/kg, iv and 10 mg/kg, po; format: ADME, organism-based; conditions: in vivo, read-out: Vdss
[3] = Cmax in mouse at 3 mg/kg, iv and 10 mg/kg, po; format: ADME, organism-based; conditions: in vivo
[4] = Half life in mouse at 10 mg/kg, po; format: ADME, organism-based; design: dose 10 mg/kg, route oral; conditions: in vivo
[5] = Oral bioavailability in mouse at 10 mg/kg; format: ADME, organism-based; conditions: in vivo
Cytochrome P450 1A2 = target: T1, Cytochrome P450 1A2 (Homo sapiens, UniProt P05177); assay: Inhibition of human CYP1A2; format: ADME
T1 sequence (P05177 whole entry): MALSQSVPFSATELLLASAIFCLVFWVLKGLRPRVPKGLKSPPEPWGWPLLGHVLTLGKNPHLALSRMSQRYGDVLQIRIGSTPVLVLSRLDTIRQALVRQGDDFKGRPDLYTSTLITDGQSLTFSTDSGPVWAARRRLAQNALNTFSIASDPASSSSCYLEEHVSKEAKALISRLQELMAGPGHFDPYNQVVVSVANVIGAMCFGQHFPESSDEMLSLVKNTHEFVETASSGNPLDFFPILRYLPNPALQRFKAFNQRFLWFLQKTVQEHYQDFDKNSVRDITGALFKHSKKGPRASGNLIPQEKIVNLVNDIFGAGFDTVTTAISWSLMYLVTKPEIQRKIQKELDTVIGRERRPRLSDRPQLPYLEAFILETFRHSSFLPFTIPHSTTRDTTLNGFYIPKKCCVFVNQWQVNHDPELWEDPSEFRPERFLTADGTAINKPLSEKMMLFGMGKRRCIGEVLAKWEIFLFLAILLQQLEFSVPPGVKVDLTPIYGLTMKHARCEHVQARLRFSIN

Cytochrome P450 2D6 [6] = target: T2, Cytochrome P450 2D6 (Homo sapiens, UniProt P10635); assay: Inhibition of human CYP2D6; format: ADME
Cytochrome P450 2D6 [7] = target: T2, Cytochrome P450 2D6; assay: Inhibition of human CYP2D6 at >100 uM; format: ADME
Cytochrome P450 2C19 [8] = target: T3, Cytochrome P450 2C19 (Homo sapiens, UniProt P33261); assay: Inhibition of human CYP2C19; format: ADME
[9] = target: T4, Voltage-gated inwardly rectifying potassium channel KCNH2 (Homo sapiens, UniProt Q12809); assay: Inhibition of human ERG by patch clamp assay
[10] = target: T4, Voltage-gated inwardly rectifying potassium channel KCNH2; assay: Inhibition of human ERG at >30 uM by patch clamp assay
Cytochrome P450 2C9 = Cytochrome P450 2C9 (Homo sapiens, UniProt P11712); assay: Inhibition of human CYP2C9 at >60 uM; format: ADME
[11] = target: Nitric oxide synthase, inducible (Homo sapiens, UniProt P35228); assay: Inhibition of human iNOS expressed in HEK293 cells assessed as inhibition of nitric oxide production after 18 hrs using 2,3-diaminonaphthalene by fluorescence assay; format: cell-based
Outline: (§1)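 HEK293 cells grown to ~70% confluence in DMEM/10% FBS with pen/strep, transiently transfected with 10 μg human or murine iNOS plasmid plus Fugene 6 for 4 h at 37 °C, 10% CO2. Cells replated at 5e5 cells/mL and dosed with compound at once; 1400W (100 μM final) as positive control. After 18 h, DAN (10 μg/mL final) in HCl (0.1 N final) added for 20 min at room temperature. Fluorescence read after NaOH (0.12 N final).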

Liver = assay: Half life in mouse liver microsomes assessed as formation of oxidation product and glucuronide conjugate; format: ADME, Microsome
Outline: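 Mouse liver microsomes run under combined phase I oxidation and phase II glucuronide conjugation; half-life reported in minutes.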

[12] = target: T5, Nitric oxide synthase, inducible (Mus musculus, UniProt P29477); assay: Inhibition of mouse iNOS expressed in HEK293 cells assessed as inhibition of nitric oxide production after 18 hrs using 2,3-diaminonaphthalene by fluorescence assay; format: cell-based; outline: as §1
T5 sequence (P29477 whole entry): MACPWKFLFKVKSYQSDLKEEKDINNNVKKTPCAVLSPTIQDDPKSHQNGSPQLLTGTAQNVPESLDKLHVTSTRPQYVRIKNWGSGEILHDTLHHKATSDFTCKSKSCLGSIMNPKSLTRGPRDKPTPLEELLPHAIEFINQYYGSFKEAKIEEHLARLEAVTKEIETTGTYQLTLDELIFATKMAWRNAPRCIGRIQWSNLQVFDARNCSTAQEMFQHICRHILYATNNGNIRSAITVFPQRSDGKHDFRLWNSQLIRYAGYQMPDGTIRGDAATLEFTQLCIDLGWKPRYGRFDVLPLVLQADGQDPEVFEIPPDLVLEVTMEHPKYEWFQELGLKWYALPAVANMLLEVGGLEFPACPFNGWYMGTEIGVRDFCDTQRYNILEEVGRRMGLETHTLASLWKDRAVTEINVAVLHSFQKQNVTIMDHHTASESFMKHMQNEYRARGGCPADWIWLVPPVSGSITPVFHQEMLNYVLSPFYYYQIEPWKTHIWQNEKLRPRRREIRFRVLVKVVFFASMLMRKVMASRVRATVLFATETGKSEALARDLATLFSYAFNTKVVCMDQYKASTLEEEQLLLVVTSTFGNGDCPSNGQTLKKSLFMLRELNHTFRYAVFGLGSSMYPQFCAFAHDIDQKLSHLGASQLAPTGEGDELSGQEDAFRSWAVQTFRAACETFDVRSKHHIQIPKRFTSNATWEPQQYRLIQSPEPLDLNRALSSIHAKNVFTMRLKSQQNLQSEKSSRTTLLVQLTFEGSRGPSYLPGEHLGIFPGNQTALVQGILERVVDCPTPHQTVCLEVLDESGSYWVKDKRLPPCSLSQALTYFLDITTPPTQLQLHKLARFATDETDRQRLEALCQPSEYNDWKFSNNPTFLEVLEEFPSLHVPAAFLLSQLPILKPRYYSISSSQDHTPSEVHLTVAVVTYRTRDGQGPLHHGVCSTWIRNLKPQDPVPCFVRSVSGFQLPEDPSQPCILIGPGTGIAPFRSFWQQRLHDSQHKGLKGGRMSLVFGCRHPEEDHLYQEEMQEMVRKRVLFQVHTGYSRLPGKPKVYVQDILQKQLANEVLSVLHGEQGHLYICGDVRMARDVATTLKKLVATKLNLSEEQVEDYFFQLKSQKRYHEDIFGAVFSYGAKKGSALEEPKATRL

Mus musculus = assay: Inhibition of LPS-induced iNOS activation in BALB/c mouse assessed as plasma nitrate levels administered via oral gavage before LPS challenge measured after 6 to 8 hrs using 2,3-diaminonaphthalene by fluorescence assay; format: functional
Outline: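 Male BALB/c mice dosed by oral gavage (90% PEG/5% Tween 80/5% PVP + 0.5% w/v CMC) immediately before LPS (10 mg/kg ip in 0.9% NaCl). Mice killed at 6 h. EDTA plasma analysed for nitrate and drug levels; nitrite measured by DAN fluorescence.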

[13] = AUC in mouse at 3 mg/kg, iv and 10 mg/kg, po; format: ADME, organism-based; conditions: plasma
[14] = Cmax in mouse 10 mg/kg, po; format: ADME, organism-based; design: dose 10 mg/kg, route oral; conditions: in vivo
Cytochrome P450 3A4 = Cytochrome P450 3A4 (Homo sapiens, UniProt P08684); assay: Inhibition of human CYP3A4 at >60 uM; format: ADME
Cytochrome P450 2C19 [15] = target: T3, Cytochrome P450 2C19; assay: Inhibition of human CYP2C19 at >60 uM; format: ADME

T3 sequence (P33261 whole entry): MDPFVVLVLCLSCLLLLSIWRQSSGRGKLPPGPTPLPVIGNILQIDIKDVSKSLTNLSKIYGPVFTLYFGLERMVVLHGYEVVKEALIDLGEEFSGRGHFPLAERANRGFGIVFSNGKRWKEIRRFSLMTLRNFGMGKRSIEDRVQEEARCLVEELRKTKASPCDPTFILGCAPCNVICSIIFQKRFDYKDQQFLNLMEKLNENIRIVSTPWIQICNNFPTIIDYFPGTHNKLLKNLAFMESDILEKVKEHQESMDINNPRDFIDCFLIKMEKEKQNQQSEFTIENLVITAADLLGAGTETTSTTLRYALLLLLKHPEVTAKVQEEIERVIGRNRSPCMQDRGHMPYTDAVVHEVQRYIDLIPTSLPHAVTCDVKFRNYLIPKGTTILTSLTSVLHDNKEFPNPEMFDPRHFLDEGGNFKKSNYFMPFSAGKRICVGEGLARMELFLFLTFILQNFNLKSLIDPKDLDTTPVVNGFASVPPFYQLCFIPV
Sequence of Nitric oxide synthase, inducible (Homo sapiens, UniProt P35228) (P35228 whole entry): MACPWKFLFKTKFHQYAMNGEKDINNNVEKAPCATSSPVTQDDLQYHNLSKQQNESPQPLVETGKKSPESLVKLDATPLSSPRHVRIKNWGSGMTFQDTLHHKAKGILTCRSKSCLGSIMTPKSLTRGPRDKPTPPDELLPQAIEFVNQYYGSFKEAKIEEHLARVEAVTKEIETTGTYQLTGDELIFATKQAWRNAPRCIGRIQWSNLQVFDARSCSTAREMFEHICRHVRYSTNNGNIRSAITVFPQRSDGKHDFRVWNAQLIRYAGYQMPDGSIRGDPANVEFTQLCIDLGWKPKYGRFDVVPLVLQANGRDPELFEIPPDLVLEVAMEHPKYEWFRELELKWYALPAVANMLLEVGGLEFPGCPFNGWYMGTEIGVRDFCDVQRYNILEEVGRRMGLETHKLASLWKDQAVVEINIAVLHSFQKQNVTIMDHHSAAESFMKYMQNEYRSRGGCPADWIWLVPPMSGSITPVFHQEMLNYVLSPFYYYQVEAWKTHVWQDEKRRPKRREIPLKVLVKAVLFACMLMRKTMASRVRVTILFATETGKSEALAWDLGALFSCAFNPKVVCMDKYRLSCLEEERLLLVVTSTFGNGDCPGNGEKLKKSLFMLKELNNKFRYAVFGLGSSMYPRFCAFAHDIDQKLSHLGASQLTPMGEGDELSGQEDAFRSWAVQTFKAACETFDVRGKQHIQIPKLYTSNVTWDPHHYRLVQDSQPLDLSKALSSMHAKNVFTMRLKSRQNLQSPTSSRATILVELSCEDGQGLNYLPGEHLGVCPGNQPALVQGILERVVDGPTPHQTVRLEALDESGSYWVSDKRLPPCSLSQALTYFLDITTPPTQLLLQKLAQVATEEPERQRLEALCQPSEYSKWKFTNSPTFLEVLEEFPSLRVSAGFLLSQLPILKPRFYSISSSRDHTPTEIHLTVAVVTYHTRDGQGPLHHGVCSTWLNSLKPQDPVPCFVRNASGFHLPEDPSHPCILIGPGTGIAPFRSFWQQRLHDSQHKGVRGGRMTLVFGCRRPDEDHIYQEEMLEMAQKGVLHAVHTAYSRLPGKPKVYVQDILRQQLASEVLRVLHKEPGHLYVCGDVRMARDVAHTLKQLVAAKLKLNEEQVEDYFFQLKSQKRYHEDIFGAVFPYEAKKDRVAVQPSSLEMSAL
T4 sequence (Q12809 whole entry): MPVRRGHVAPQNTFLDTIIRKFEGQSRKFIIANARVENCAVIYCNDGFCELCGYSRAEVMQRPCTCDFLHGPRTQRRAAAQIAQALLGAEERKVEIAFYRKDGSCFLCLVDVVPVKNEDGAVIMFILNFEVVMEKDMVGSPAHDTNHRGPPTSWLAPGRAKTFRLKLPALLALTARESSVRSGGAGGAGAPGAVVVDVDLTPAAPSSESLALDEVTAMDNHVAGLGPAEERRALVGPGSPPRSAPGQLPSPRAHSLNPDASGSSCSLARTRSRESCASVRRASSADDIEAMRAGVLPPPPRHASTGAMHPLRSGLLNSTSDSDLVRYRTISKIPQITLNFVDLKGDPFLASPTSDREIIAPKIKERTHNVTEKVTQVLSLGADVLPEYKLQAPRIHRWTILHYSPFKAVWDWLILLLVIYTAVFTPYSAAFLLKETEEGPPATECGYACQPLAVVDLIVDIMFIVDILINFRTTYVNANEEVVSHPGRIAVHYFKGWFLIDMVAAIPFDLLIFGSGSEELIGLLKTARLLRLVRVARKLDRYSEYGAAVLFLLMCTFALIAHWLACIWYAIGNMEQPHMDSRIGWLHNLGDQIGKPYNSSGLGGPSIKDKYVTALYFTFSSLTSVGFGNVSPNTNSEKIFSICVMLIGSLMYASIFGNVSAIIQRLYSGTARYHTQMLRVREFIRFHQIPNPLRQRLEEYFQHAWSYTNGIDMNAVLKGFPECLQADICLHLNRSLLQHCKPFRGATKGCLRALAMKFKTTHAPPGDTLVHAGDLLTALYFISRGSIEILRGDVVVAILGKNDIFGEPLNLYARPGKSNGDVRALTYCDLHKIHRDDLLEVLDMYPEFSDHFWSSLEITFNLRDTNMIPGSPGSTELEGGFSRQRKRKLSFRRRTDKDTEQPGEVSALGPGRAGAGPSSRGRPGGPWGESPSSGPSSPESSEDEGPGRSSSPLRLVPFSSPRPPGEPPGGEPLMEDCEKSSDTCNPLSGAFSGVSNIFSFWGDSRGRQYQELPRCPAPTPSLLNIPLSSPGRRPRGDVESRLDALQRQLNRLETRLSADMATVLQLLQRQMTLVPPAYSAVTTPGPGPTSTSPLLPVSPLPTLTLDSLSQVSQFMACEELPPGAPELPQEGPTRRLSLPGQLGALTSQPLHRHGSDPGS
T2 sequence (P10635 whole entry): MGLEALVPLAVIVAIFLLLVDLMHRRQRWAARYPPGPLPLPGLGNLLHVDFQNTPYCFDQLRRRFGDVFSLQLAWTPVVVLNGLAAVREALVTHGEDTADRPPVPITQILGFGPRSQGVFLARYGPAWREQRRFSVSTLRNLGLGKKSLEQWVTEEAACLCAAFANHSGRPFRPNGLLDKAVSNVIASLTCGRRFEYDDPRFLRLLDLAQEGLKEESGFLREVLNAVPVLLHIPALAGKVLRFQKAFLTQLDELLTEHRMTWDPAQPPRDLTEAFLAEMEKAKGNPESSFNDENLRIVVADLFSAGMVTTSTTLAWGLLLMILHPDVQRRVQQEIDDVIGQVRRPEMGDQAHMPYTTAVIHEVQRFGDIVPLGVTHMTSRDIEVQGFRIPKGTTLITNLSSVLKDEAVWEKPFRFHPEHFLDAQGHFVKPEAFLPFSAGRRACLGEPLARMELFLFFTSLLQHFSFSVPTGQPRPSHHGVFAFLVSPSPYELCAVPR
Sequence of Cytochrome P450 3A4 (P08684 whole entry): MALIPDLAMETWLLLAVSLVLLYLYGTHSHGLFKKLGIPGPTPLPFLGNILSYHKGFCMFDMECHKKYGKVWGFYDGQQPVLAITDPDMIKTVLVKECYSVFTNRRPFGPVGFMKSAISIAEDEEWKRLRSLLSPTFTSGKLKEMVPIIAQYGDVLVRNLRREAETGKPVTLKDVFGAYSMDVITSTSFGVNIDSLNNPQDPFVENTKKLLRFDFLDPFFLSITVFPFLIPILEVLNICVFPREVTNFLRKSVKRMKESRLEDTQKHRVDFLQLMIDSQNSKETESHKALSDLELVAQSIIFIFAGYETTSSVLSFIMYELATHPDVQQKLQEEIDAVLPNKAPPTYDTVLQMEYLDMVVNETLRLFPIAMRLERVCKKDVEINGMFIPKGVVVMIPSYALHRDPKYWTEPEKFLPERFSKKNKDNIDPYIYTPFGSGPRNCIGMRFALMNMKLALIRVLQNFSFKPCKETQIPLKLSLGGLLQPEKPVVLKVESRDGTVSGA
Sequence of Cytochrome P450 2C9 (P11712 whole entry): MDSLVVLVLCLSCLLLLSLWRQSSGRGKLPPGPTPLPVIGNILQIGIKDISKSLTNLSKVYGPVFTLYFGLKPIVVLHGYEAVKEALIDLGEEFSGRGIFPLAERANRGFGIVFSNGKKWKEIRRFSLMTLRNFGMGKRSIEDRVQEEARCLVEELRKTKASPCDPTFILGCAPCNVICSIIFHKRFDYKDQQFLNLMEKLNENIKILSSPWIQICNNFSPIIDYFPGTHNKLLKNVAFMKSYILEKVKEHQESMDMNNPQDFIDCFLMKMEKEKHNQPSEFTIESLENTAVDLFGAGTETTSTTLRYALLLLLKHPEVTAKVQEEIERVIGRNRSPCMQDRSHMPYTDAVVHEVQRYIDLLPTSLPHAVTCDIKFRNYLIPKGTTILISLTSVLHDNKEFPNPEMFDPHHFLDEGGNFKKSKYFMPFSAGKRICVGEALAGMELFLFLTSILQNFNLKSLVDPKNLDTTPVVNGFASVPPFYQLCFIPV

| Structure (SMILES) | clearance [1] | Vd [2] | Cmax [3] | half-life [4] | bioavailability [5] | EC50 (Cytochrome P450 1A2) | EC50 (Cytochrome P450 2D6 [6]) | inhibition (INH) (Cytochrome P450 2D6 [7]) | EC50 (Cytochrome P450 2C19 [8]) | EC50 [9] | inhibition (INH) [10] | inhibition (INH) (Cytochrome P450 2C9) | EC50 [11] | t1/2 (Liver) | EC50 [12] | ED50 (Mus musculus) | AUC [13] | Cmax [14] | inhibition (INH) (Cytochrome P450 3A4) | inhibition (INH) (Cytochrome P450 2C19 [15]) |
| --- | --- | --- | --- | --- | --- | --- | --- | --- | --- | --- | --- | --- | --- | --- | --- | --- | --- | --- | --- | --- |
| O=c1cc(Cn2c(C3CCC3)nc3nccnc32)c2ccc(F)c(F)c2[nH]1 | 4.5 mL/min/kg | 0.39 L/kg | 15000 ng/mL | 2.3 h | 62% | > 100 µM | > 100 µM | < 50% | > 38 µM | > 30 µM | < 50% | < 50% | 0.091 µM | > 2 h | 0.43 µM | 1 mg/kg |  |  |  |  |
| CC(C)Cc1nc2ccccc2n1Cc1cc(=O)[nH]c2c(F)c(F)ccc12 | 12 mL/min/kg | 1.1 L/kg | 8700 ng/mL | 5.2 h | 81% |  |  |  |  |  |  |  | 0.38 µM | 1.83 h | 3.1 µM |  | 13300 ng·h/mL |  |  |  |
| O=c1cc(Cn2c(C3CC(F)(F)C3)nc3nccnc32)c2cccc(F)c2[nH]1 | 6.2 mL/min/kg | 0.67 L/kg | 8800 ng/mL | 2.3 h | 55% | 35 µM | > 100 µM | < 50% | 27 µM |  |  |  | 0.22 µM | > 2 h | 3.3 µM | 3 mg/kg | 15000 ng·h/mL |  |  |  |
| CC(C)Cc1nc2nccnc2n1Cc1cc(=O)[nH]c2c(F)c(F)ccc12 | 6.1 mL/min/kg | 6.8 L/kg |  | 1.8 h | 39% | > 100 µM | > 100 µM | < 50% | > 60 µM | > 30 µM | < 50% |  | 0.088 µM | 0.783 h | 0.44 µM | 0.5 mg/kg | 11000 ng·h/mL | 3700 ng/mL | < 50% | < 50% |
| O=c1cc(Cn2c(C3CCC3)nc3nccnc32)c2cccc(F)c2[nH]1 | 5.9 mL/min/kg | 0.47 L/kg |  | 3.1 h | 91% | > 100 µM | > 100 µM | < 50% | > 60 µM |  |  | < 50% | 0.19 µM | > 2 h | 1.3 µM | 1.5 mg/kg | 25000 ng·h/mL | 15000 ng/mL | < 50% | < 50% |
